ChEMBL document CHEMBL4477203 (J Med Chem, 2016)
Numbered stars: 1 amine (or outer) side, 2 acyl side, 3 side chain; on linkers, the order of the positions; unused ones are H or OH. Bridge positions count the residues as written; N and C are the ends. Peptide text beside a SMILES is read from it. I, II: the chains in the order shown. Suberoyl = O=C(CCCCCCC(=O)[*:2])[*:1]

Tests used:
[1] = target: T1, Neuropeptide Y receptor type 4 (Homo sapiens, UniProt P50391); assay: Agonist activity at human NPY Y4 receptor expressed in HEK293 cells co-expressing CRE-Luc gene assessed as inhibition of forskolin stimulated luciferase activity after 4.5 hrs by luminescence assay; format: functional, cell-based
In short: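 HEK293 cells stably co-transfected with a CRE-controlled firefly luciferase reporter and hY4R, tested in phenol-red-free DMEM, pH 7.4. The maximal inhibition by PP was set to 0% activity (α = 1.0). Data are means ± SEM of at least 3 experiments in triplicate.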

[2] = target: T1, Neuropeptide Y receptor type 4; assay: Agonist activity at human NPY Y4 receptor expressed in CHO cells co-expressing Gqi5-mtAEQ assessed as induction of calcium mobilization by aequorin luminescence assay; format: functional, cell-based
In short: (§1)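 Luminescence was integrated as area under the curve and normalized to the response to 1 µM PP. Data are means ± SEM of at least 3 independent experiments, each run in triplicate.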

[3] = target: T1, Neuropeptide Y receptor type 4; assay: Intrinsic activity at human NPY Y4 receptor expressed in HEK293 cells co-expressing CRE-Luc gene assessed as inhibition of forskolin stimulated luciferase activity after 4.5 hrs by luminescence assay relative to pancreatic polypeptide; format: functional, cell-based
In short: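 HEK293 cells stably co-transfected with a CRE-controlled firefly luciferase reporter and hY4R, tested in phenol-red-free DMEM, pH 7.4. […] The maximal inhibition by PP was set to 0% activity (α = 1.0). Data are means ± SEM of at least 3 experiments in triplicate.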

[4] = target: T1, Neuropeptide Y receptor type 4; assay: Displacement of [3H](2R,7R)-10 from human NPY Y4 receptor expressed in CHO cells co-expressing Gqi5-mtAEQ after 90 mins in presence of sodium-free HEPES buffer by liquid scintillation counting; format: cell-based
[5] = target: T1, Neuropeptide Y receptor type 4; assay: Intrinsic activity at human NPY Y4 receptor expressed in CHO cells co-expressing Gqi5-mtAEQ assessed as induction of calcium mobilization by aequorin luminescence assay relative to pancreatic polypeptide; format: functional, cell-based; in short: as §1
[6] = target: T2, Neuropeptide Y receptor type 1 (Homo sapiens, UniProt P25929); assay: Displacement of [3H]UR-MK136 from human NPY Y1 receptor expressed in human MCF7 cells by liquid scintillation counting; format: cell-based
T2 sequence (P25929 whole entry): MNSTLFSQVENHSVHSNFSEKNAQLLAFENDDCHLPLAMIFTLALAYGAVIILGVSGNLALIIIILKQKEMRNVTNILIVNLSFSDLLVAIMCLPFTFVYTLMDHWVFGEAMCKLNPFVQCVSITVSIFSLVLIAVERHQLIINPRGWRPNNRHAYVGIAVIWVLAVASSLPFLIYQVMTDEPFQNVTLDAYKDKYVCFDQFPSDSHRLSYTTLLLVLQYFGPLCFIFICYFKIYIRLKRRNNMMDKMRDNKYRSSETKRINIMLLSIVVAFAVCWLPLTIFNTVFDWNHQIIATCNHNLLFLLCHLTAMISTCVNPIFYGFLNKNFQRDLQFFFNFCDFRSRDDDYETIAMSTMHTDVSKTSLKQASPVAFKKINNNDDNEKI

[7] = target: T3, Neuropeptide Y receptor type 2 (Homo sapiens, UniProt P49146); assay: Displacement of [3H]propionyl-pNPY from human NPY Y2 receptor expressed in CHO cells co-expressing Gqi5-mtAEQ after 90 mins by liquid scintillation counting; format: cell-based
T3 sequence (P49146 whole entry): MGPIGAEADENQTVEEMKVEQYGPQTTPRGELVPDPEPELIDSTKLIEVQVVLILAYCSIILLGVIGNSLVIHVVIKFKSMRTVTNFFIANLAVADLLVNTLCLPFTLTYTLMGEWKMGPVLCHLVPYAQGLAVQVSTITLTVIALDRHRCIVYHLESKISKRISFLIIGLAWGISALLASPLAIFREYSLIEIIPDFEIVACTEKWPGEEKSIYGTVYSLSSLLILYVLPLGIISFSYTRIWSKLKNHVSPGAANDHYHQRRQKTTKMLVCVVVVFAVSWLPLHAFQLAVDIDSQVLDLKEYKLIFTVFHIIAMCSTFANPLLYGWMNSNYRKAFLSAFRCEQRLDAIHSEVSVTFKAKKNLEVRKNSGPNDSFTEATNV
In short: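 Adherent CHO-hY2R-Gqi5-mtAEQ cells in buffer I with 1% BSA and 0.1 mg/mL bacitracin at 22 °C. […] Incubation was 90 min, followed by two ice-cold washes, lysis and scintillation counting.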

[8] = target: T4, Neuropeptide Y receptor type 5 (Homo sapiens, UniProt Q15761); assay: Displacement of [3H]propionyl-pNPY from human NPY Y5 receptor expressed in human HEC1b cells after 120 mins by liquid scintillation counting; format: cell-based
T4 sequence (Q15761 whole entry): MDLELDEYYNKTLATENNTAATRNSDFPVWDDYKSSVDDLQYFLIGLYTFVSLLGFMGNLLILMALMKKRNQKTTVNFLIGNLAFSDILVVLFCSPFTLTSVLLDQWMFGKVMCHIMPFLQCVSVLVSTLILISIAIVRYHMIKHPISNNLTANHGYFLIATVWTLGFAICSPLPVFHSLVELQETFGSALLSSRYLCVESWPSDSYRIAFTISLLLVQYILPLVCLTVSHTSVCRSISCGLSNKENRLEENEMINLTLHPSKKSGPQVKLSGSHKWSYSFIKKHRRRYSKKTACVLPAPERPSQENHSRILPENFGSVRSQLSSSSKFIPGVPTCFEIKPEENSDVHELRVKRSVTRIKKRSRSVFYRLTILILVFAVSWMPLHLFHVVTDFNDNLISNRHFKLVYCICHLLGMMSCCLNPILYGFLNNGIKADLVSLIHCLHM
In short: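 Adherent HEC-1B-hY5 cells in buffer II with 1% BSA and 0.1 mg/mL bacitracin at 22 °C. […] Incubation was 120 min, followed by ice-cold washes, lysis and scintillation counting.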

[9] = target: T1, Neuropeptide Y receptor type 4; assay: Displacement of [3H](2R,7R)-10 from human NPY Y4 receptor expressed in CHO cells co-expressing Gqi5-mtAEQ after 90 mins in presence of L-15 medium by liquid scintillation counting; format: cell-based
[10] = target: T1, Neuropeptide Y receptor type 4; assay: Displacement of [3H]18 from human NPY Y4 receptor expressed in CHO cells co-expressing Gqi5-mtAEQ after 90 mins by liquid scintillation counting; format: cell-based; settings: cho

T1 sequence (P50391 whole entry): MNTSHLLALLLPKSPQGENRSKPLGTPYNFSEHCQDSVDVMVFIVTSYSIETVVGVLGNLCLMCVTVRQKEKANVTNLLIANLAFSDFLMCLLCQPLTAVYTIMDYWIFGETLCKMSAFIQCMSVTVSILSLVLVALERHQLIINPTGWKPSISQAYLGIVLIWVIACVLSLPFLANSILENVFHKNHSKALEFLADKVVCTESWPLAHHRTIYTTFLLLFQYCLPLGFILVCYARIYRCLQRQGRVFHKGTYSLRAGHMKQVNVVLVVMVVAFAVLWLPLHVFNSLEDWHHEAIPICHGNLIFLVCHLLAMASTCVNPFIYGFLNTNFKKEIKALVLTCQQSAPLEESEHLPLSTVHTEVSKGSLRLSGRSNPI

Compound | EC50 [1] | EC50 [2] | Intrinsic activity [3] | Ki [4] | Intrinsic activity [5] | Ki [6] | Ki [7] | Ki [8] | Ki [9] | EC50 ([1]; hek293) | EC50 ([2]; cho) | Ki ([4]; cho) | Ki [10] | Ki ([6]; mcf7) | Ki ([7]; cho)
CC[C@H](C)[C@H](N)C(=O)N[C@H]1CCC(=O)NC[C@@H](C(=O)N[C@@H](Cc2ccc(O)cc2)C(=O)N[C@@H](CCCN=C(N)N)C(=O)N[C@@H](CC(C)C)C(=O)N[C@@H](CCCN=C(N)N)C(=O)N[C@@H](Cc2ccc(O)cc2)C(N)=O)NC(=O)[C@@H]2CCCN2C(=O)[C@@H](NC(=O)[C@@H](N)[C@@H](C)CC)CCC(=O)NC[C@@H](C(=O)N[C@@H](Cc2ccc(O)cc2)C(=O)N[C@@H](CCCN=C(N)N)C(=O)N[C@@H](CC(C)C)C(=O)N[C@@H](CCCN=C(N)N)C(=O)N[C@@H](Cc2ccc(O)cc2)C(N)=O)NC(=O)[C@@H]2CCCN2C1=O |  |  |  |  |  |  |  |  |  | 5.5 nM | 8.5 nM | 1.6 nM | 1.3 nM |  | 
CC(C)C[C@H](NC(=O)[C@H](CCCNC(=N)N)NC(=O)[C@H](Cc1ccc(O)cc1)NC(=O)CCCCCCC(=O)N[C@@H](Cc1ccc(O)cc1)C(=O)N[C@@H](CCCNC(=N)N)C(=O)N[C@@H](CC(C)C)C(=O)N[C@@H](C)C(=O)N[C@@H](Cc1ccc(O)cc1)C(N)=O)C(=O)N[C@@H](C)C(=O)N[C@@H](Cc1ccc(O)cc1)C(N)=O (I: YRLAY-NH2 / II: YRLAY-NH2; linker I:N-II:N via Suberoyl) | > 3000 nM |  |  | > 3000 nM |  | > 10000 nM | > 10000 nM | > 10000 nM |  |  |  |  |  |  | 
CCC(=O)N[C@H](CCCC[C@@H](N)C(=O)N[C@H](Cc1ccc(O)cc1)C(=O)N[C@H](CCCNC(=N)N)C(=O)N[C@H](CC(C)C)C(=O)N[C@H](CCCNC(=N)N)C(=O)N[C@H](Cc1ccc(O)cc1)C(N)=O)C(=O)N[C@@H](Cc1ccc(O)cc1)C(=O)N[C@@H](CCCNC(=N)N)C(=O)N[C@@H](CC(C)C)C(=O)N[C@@H](CCCNC(=N)N)C(=O)N[C@@H](Cc1ccc(O)cc1)C(N)=O |  |  | 0.98 |  | 0.7 |  |  | 400 nM |  | 27 nM | 59 nM | 2.8 nM |  | 290 nM | 750 nM
CC[C@H](C)[C@H](N)C(=O)N[C@H]1CCC(=O)NC[C@@H](C(=O)N[C@@H](Cc2ccc(O)cc2)C(=O)N[C@@H](CCCN=C(N)N)C(=O)N[C@@H](CC(C)C)C(=O)N[C@@H](CCCN=C(N)N)C(=O)N[C@@H](Cc2ccc(O)cc2)C(N)=O)NC(=O)[C@@H]2CCCN2C(=O)[C@H](NC(=O)[C@@H](N)[C@@H](C)CC)CCC(=O)NC[C@H](C(=O)N[C@@H](Cc2ccc(O)cc2)C(=O)N[C@@H](CCCN=C(N)N)C(=O)N[C@@H](CC(C)C)C(=O)N[C@@H](CCCN=C(N)N)C(=O)N[C@@H](Cc2ccc(O)cc2)C(N)=O)NC(=O)[C@@H]2CCCN2C1=O |  |  | 1.01 |  | 0.62 |  |  |  |  |  |  |  |  |  | 
CC(C)C[C@H](NC(=O)[C@H](C)NC(=O)[C@H](Cc1ccc(O)cc1)NC(=O)CCCCCCC(=O)N[C@@H](Cc1ccc(O)cc1)C(=O)N[C@@H](C)C(=O)N[C@@H](CC(C)C)C(=O)N[C@@H](CCCNC(=N)N)C(=O)N[C@@H](Cc1ccc(O)cc1)C(N)=O)C(=O)N[C@@H](CCCNC(=N)N)C(=O)N[C@@H](Cc1ccc(O)cc1)C(N)=O (I: YALRY-NH2 / II: YALRY-NH2; linker I:N-II:N via Suberoyl) | > 3000 nM | > 3000 nM |  | > 3000 nM |  | > 3000 nM | > 10000 nM | 550 nM |  |  |  |  |  |  | 

Further compounds by falling Ki [4], results first:

EC50 [1] | EC50 [2] | Intrinsic activity [3] | Ki [4] | Intrinsic activity [5] | Ki [6] | Ki [7] | Ki [8] | Ki [9] | EC50 ([1]; hek293) | EC50 ([2]; cho) | Ki ([4]; cho) | Ki [10] | Ki ([6]; mcf7) | Ki ([7]; cho) | Compound
160 nM | 290 nM | 0.98 | 12 nM | 0.85 | 1400 nM | > 3000 nM | 220 nM |  |  |  |  |  |  |  | CC(C)C[C@H](NC(=O)[C@H](C)NC(=O)[C@H](Cc1ccc(O)cc1)NC(=O)CCCCCCC(=O)N[C@@H](Cc1ccc(O)cc1)C(=O)N[C@@H](CCCNC(=N)N)C(=O)N[C@@H](CC(C)C)C(=O)N[C@@H](CCCNC(=N)N)C(=O)N[C@@H](Cc1ccc(O)cc1)C(N)=O)C(=O)N[C@@H](CCCNC(=N)N)C(=O)N[C@@H](Cc1ccc(O)cc1)C(N)=O (I: YALRY-NH2 / II: YRLRY-NH2; linker I:N-II:N via Suberoyl)
150 nM | 310 nM | 0.99 | 11 nM | 0.85 | 1600 nM | > 3000 nM | 460 nM |  |  |  |  |  |  |  | CC(C)C[C@H](NC(=O)[C@H](CCCNC(=N)N)NC(=O)[C@H](Cc1ccc(O)cc1)NC(=O)CCCCCCC(=O)N[C@@H](Cc1ccc(O)cc1)C(=O)N[C@@H](CCCNC(=N)N)C(=O)N[C@@H](CC(C)C)C(=O)N[C@@H](CCCNC(=N)N)C(=O)N[C@@H](Cc1ccc(O)cc1)C(N)=O)C(=O)N[C@@H](C)C(=O)N[C@@H](Cc1ccc(O)cc1)C(N)=O (I: YRLAY-NH2 / II: YRLRY-NH2; linker I:N-II:N via Suberoyl)
86 nM | 49 nM | 0.93 | 3.5 nM | 0.73 | 720 nM | 1700 nM | 280 nM |  |  |  |  |  |  |  | CC(C)C[C@H](NC(=O)[C@H](CCCNC(=N)N)NC(=O)[C@H](Cc1ccc(O)cc1)NC(=O)CCCCCCC(=O)N[C@@H](Cc1ccc(O)cc1)C(=O)N[C@@H](CCCNC(=N)N)C(=O)N[C@@H](CC(C)C)C(=O)N[C@@H](CCCNC(=N)N)C(=O)N[C@@H](Cc1ccc(O)cc1)C(N)=O)C(=O)N[C@@H](CCCNC(=N)N)C(=O)N[C@@H](Cc1ccc(O)cc1)C(N)=O (I: YRLRY-NH2 / II: YRLRY-NH2; linker I:N-II:N via Suberoyl)
19 nM | 18 nM | 1.07 | 2.3 nM | 0.78 | 930 nM | 950 nM | 2100 nM | 17 nM |  |  |  |  |  |  | CC(C)C[C@H](NC(=O)[C@H](CCCNC(=N)N)NC(=O)[C@H](Cc1ccc(O)cc1)NC(=O)[C@@H](N)CCCC[C@H](N)C(=O)N[C@@H](Cc1ccc(O)cc1)C(=O)N[C@@H](CCCNC(=N)N)C(=O)N[C@@H](CC(C)C)C(=O)N[C@@H](CCCNC(=N)N)C(=O)N[C@@H](Cc1ccc(O)cc1)C(N)=O)C(=O)N[C@@H](CCCNC(=N)N)C(=O)N[C@@H](Cc1ccc(O)cc1)C(N)=O
 |  |  | 1.06 nM |  |  |  |  |  |  |  |  |  |  |  | CC(C)C[C@H](NC(=O)[C@H](CCCNC(=N)N)NC(=O)[C@H](Cc1ccc(O)cc1)NC(=O)C(N)CCCCC(N)C(=O)N[C@@H](Cc1ccc(O)cc1)C(=O)N[C@@H](CCCNC(=N)N)C(=O)N[C@@H](CC(C)C)C(=O)N[C@@H](CCCNC(=N)N)C(=O)N[C@@H](Cc1ccc(O)cc1)C(N)=O)C(=O)N[C@@H](CCCNC(=N)N)C(=O)N[C@@H](Cc1ccc(O)cc1)C(N)=O (some centres undefined)
